pIC50: −log10 of the molar value.
Legend:
[1] = test system: NCI-H460; assay: Cytotoxicity against human H460 cells after 24 hrs by sulforhodamine B assay; assay type: functional, cell-based; conditions: NCI-H460, 24 h
[2] = test system: HCT-116; assay: Cytotoxicity against human HCT116 cells after 24 hrs by sulforhodamine B assay; assay type: functional, cell-based; conditions: HCT-116, 24 h
[3] = biological target: Histone deacetylase 9 (Homo sapiens, UniProt Q9UKV0); assay: Inhibition of human HDAC9 by fluorimetry
Sequence of Histone deacetylase 9 (Q9UKV0 whole entry, the tested form may be a part, canonical isoform): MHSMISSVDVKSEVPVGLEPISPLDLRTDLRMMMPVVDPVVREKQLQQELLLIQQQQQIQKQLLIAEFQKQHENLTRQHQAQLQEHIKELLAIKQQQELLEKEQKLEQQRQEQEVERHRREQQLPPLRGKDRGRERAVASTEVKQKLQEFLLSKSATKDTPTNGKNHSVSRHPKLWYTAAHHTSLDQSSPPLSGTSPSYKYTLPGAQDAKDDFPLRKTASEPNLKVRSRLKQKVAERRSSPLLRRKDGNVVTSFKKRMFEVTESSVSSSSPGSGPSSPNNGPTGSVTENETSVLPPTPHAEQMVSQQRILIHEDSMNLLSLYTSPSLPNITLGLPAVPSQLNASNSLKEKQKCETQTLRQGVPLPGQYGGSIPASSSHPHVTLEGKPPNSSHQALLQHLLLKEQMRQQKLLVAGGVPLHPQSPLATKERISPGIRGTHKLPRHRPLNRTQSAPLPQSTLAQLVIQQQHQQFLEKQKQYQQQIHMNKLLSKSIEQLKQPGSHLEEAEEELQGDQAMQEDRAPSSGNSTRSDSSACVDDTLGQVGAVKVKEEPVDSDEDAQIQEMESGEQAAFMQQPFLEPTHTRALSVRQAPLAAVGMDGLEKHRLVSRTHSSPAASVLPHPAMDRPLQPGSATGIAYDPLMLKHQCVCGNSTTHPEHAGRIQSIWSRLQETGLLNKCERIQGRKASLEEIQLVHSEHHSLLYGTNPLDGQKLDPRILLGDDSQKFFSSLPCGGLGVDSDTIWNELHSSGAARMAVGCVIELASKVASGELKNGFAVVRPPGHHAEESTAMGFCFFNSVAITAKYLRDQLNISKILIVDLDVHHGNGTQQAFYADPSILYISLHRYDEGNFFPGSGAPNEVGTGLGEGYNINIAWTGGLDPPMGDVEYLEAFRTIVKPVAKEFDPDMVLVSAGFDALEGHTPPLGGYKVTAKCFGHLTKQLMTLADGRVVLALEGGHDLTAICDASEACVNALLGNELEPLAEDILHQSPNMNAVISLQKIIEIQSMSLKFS
Procedure, shortened: (§1)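 Each purified single HDAC isoform incubated with fluorogenic substrate, a p53 fragment (residues […], Arg-His-Lys-Lys(Ac)) carrying an ε-acetylated lysine; deacetylation releases fluorophore, read by fluorimeter. Compounds tested as 10 doses, 1:3 serial dilution starting from 50 µM solution. IC50 from dose-response inhibition curves; trichostatin A as reference compound.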

[4] = biological target: Histone deacetylase 1 (Homo sapiens, UniProt Q13547); assay: Inhibition of human HDAC1 by fluorimetry; procedure, shortened: as §1
Sequence of Histone deacetylase 1 (Q13547 whole entry): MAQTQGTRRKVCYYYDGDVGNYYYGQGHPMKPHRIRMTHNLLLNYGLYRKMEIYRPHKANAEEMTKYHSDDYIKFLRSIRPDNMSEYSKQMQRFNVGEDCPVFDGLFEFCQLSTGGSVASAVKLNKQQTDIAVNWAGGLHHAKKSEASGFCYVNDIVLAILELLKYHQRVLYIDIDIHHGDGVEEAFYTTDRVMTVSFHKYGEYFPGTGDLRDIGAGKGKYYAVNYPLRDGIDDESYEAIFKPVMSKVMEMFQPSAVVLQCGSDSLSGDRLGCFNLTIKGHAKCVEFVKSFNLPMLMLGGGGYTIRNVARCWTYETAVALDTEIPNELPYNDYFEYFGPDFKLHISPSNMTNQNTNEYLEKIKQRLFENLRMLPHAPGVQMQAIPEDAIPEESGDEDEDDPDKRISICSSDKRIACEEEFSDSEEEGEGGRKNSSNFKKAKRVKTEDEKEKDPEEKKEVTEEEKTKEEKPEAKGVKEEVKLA

[5] = biological target: Histone deacetylase 2 (Homo sapiens, UniProt Q92769); assay: Inhibition of human HDAC2 by fluorimetry; procedure, shortened: as §1
Sequence of Histone deacetylase 2 (Q92769 whole entry): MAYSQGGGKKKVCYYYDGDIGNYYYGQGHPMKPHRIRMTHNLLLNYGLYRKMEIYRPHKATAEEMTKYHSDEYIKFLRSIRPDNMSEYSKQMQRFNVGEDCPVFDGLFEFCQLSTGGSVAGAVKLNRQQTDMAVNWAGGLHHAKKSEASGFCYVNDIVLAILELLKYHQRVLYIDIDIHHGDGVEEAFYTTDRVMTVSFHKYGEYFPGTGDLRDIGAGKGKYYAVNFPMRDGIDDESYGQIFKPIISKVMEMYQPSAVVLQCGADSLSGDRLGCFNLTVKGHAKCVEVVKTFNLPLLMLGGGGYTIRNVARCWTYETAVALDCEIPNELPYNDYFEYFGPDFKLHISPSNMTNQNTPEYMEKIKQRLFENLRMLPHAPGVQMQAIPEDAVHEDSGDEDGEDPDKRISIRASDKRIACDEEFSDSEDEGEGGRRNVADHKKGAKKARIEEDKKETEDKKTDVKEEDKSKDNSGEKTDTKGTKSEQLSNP

[6] = biological target: Histone deacetylase 3 (Homo sapiens, UniProt O15379); assay: Inhibition of human HDAC3 by fluorimetry; procedure, shortened: as §1
Sequence of Histone deacetylase 3 (O15379 whole entry): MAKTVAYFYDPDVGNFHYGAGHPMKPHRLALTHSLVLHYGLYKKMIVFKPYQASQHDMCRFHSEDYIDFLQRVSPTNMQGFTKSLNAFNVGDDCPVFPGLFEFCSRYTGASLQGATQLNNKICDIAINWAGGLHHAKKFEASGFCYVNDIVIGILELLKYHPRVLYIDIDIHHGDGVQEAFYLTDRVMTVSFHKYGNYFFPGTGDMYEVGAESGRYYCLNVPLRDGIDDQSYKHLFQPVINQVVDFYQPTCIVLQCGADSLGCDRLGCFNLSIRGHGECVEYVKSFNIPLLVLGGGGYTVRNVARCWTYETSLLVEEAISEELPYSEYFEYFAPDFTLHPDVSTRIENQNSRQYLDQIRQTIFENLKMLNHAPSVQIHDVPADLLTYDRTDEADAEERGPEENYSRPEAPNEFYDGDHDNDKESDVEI

[7] = biological target: T1, Polyamine deacetylase HDAC10 (Homo sapiens, UniProt Q969S8); assay: Inhibition of human HDAC10 by fluorimetry; procedure, shortened: as §1
T1 sequence (Q969S8 whole entry): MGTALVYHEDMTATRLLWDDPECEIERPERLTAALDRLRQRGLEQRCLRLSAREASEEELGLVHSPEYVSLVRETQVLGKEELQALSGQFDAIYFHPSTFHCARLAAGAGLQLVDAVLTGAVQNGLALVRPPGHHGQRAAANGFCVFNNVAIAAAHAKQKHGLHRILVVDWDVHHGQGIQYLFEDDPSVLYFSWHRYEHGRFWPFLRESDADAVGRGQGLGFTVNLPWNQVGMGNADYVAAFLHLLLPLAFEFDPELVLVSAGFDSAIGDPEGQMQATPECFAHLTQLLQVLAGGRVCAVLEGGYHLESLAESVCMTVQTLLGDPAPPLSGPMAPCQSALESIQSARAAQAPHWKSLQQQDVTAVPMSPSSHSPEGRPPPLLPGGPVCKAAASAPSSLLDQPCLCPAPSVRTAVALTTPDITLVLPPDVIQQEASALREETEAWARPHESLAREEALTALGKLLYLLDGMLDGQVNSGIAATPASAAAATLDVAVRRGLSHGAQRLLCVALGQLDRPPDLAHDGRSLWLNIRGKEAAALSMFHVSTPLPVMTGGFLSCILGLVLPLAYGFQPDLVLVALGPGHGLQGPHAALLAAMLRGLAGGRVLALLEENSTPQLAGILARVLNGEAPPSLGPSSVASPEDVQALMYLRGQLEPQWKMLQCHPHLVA

[8] = biological target: Histone deacetylase 5 (Homo sapiens, UniProt Q9UQL6); assay: Inhibition of human HDAC5 by fluorimetry; procedure, shortened: as §1
Sequence of Histone deacetylase 5 (Q9UQL6 whole entry): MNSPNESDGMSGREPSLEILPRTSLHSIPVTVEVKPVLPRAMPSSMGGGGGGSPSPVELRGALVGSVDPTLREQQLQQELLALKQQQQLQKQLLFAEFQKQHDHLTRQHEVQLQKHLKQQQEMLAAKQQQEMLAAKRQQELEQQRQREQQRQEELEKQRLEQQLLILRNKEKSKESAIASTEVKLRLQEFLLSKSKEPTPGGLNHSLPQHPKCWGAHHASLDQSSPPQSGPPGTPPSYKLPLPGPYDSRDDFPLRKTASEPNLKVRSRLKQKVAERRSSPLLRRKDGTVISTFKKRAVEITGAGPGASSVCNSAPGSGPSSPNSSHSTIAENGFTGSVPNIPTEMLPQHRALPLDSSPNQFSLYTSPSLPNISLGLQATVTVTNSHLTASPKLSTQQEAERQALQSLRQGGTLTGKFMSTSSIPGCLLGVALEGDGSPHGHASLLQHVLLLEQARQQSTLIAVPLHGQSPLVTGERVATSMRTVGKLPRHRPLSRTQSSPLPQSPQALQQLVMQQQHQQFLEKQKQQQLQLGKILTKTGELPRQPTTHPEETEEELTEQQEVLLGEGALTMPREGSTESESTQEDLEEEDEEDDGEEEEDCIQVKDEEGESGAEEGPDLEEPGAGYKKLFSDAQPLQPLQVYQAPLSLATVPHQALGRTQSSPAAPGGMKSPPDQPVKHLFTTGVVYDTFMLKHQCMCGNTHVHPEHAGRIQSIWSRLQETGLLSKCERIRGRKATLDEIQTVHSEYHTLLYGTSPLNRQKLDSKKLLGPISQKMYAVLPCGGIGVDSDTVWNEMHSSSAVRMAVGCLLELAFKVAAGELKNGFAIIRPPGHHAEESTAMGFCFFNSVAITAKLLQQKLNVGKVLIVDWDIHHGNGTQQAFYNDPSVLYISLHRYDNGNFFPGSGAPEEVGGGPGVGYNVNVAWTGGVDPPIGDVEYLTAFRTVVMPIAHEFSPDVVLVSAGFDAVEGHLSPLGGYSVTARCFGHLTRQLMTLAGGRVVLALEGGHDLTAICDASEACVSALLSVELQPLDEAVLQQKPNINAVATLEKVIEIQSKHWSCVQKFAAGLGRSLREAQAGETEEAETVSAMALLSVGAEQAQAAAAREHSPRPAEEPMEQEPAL

[9] = biological target: T2, Histone deacetylase 8 (Homo sapiens, UniProt Q9BY41); assay: Inhibition of human HDAC8 by fluorimetry; procedure, shortened: as §1
T2 sequence (Q9BY41 whole entry): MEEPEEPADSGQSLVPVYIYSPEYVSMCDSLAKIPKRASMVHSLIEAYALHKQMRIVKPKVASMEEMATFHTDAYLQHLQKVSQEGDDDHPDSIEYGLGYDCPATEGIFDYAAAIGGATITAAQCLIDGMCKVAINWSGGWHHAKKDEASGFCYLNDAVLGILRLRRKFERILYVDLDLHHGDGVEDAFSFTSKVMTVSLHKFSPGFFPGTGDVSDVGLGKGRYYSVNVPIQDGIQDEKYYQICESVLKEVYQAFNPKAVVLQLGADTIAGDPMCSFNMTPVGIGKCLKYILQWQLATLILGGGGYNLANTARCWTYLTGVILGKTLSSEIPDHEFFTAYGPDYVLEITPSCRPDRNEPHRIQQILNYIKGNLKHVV

[10] = biological target: Histone deacetylase 4 (Homo sapiens, UniProt P56524); assay: Inhibition of human HDAC4 by fluorimetry; procedure, shortened: as §1
Sequence of Histone deacetylase 4 (P56524 whole entry): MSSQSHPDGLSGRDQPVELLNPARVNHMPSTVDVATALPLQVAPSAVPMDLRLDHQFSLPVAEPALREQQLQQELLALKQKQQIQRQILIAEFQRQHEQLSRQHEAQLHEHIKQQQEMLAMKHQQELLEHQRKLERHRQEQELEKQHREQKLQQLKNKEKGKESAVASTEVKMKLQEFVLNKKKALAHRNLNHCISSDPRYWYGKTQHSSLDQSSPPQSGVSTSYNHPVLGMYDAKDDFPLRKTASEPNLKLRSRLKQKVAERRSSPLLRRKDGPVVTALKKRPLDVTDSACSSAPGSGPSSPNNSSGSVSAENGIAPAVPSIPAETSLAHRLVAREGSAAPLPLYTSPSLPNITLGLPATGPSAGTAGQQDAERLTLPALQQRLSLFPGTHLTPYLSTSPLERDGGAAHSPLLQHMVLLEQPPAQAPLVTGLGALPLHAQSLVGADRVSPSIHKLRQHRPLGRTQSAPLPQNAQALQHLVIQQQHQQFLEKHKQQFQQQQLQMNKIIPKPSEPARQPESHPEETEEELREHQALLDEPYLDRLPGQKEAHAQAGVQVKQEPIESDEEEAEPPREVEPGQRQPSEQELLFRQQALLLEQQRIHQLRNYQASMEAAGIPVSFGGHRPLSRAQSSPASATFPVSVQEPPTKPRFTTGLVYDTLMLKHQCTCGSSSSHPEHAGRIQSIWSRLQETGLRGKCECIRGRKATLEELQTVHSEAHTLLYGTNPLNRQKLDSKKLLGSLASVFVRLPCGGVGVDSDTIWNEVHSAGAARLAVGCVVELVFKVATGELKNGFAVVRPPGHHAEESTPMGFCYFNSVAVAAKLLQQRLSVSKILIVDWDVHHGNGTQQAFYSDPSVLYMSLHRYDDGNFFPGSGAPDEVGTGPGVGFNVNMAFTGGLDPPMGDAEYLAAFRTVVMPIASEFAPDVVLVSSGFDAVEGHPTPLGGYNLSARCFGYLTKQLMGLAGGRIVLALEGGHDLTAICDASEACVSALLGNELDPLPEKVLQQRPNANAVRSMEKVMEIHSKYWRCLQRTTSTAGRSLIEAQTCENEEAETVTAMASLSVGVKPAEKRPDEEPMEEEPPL

[11] = biological target: T3, Protein deacetylase HDAC6 (Homo sapiens, UniProt Q9UBN7); assay: Inhibition of human HDAC6 by fluorimetry; procedure, shortened: as §1
T3 sequence (Q9UBN7 whole entry): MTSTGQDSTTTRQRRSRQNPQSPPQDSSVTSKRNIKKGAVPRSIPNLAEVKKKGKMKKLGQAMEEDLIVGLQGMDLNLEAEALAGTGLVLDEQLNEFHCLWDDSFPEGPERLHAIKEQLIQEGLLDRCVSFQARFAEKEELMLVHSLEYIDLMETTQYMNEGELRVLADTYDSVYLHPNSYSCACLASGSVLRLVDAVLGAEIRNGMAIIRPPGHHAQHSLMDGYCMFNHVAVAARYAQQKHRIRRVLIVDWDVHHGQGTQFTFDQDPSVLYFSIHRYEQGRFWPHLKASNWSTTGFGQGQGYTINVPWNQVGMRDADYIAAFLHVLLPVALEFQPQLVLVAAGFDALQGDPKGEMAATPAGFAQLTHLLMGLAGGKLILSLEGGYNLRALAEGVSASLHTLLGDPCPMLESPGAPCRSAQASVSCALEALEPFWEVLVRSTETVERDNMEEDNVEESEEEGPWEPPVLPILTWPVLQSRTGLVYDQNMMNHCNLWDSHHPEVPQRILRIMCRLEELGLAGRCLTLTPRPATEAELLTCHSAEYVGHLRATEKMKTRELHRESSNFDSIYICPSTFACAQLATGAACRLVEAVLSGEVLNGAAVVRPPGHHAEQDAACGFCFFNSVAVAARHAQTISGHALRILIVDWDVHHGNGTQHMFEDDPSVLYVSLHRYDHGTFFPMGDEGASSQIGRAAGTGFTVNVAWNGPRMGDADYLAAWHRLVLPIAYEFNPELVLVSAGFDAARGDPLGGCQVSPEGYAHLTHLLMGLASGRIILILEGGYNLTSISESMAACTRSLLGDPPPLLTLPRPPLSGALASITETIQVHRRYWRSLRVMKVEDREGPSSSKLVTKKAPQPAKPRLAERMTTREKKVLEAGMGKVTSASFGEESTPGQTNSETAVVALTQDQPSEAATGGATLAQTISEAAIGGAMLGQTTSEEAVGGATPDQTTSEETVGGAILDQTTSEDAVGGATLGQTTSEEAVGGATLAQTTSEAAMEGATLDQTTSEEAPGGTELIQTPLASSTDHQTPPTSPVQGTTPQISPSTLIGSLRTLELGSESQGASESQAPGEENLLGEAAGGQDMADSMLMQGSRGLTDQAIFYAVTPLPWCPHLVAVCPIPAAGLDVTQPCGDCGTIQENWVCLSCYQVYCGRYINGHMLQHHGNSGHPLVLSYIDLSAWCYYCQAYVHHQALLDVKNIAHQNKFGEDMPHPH

Row | SMILES | pIC50 [1] | pIC50 [2] | pIC50 [3] | pIC50 [4] | pIC50 [5] | pIC50 [6] | pIC50 [7] | pIC50 [8] | pIC50 [9] | pIC50 [10] | pIC50 [11]
1 | O=C(CCCCCC(c1c[nH]c2cccc(F)c12)c1c[nH]c2cccc(F)c12)NO | 6.15 | 6.40 | – | – | – | – | – | – | – | – | –
2 | Cn1cc(C(CCCCCC(=O)NO)c2cn(C)c3ccccc23)c2ccccc21 | 5.06 | 5.18 | – | – | – | – | – | – | – | – | –
3 | Cc1[nH]c2ccccc2c1C(c1ccc(/C=C/C(=O)NO)cc1)c1c(C)[nH]c2ccccc12 | < 4.70 | < 4.70 | – | – | – | – | – | – | – | – | –
4 | O=C(CCCCCc1c[nH]c2ccccc12)NO | 4.66 | 4.82 | – | – | – | – | – | – | – | – | –
5 | O=C(CCCC(c1c[nH]c2ccccc12)c1c[nH]c2ccccc12)NO | < 4.70 | < 4.70 | – | – | – | – | – | – | – | – | –
6 | O=C(CCC(c1c[nH]c2ccccc12)c1c[nH]c2ccccc12)NO | < 4.70 | < 4.70 | – | – | – | – | – | – | – | – | –
7 | O=C(CCCCC(c1c[nH]c2ccccc12)c1c[nH]c2ccccc12)NO | 5.28 | 5.24 | – | – | – | – | – | – | – | – | –
8 | COc1cccc2c(C(CCCCCC(=O)NO)c3c[nH]c4c(OC)cccc34)c[nH]c12 | 6.26 | 6.39 | 6.47 | 7.08 | 6.36 | 7.64 | 6.62 | 6.51 | 6.74 | 6.66 | 8.59
9 | O=C(CCCCCC(c1c[nH]c2ccc([N+](=O)[O-])cc12)c1c[nH]c2ccc([N+](=O)[O-])cc12)NO | 5.49 | 5.92 | 6.82 | 6.85 | 6.23 | 7.74 | 6.60 | 6.85 | 6.22 | 6.66 | 7.70

Reference: ChEMBL document CHEMBL1153591, “Exploring bis-(indolyl)methane moiety as an alternative and innovative CAP group in the design of histone deacetylase (HDAC) inhibitors” (Bioorg Med Chem Lett, 2009)
